Most compounds without a hit are left out; they make up all but 2.6% or so of the library.
NPY2 pot ag = human NPY-Y2 potentiation or agonism, primary screen; P49146; cells expressing NPY-Y2, potentiator/agonist read-out; activation, % at 3.6 µM; hit rate 0.45% among 220,000; in the data active means activation above about 27%;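 further: cells stimulated with NPY near EC25 plus isoproterenol at EC100; 0% = vehicle plus submaximal agonist and 100% = vehicle plus saturating agonist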
NPY1 pot ag = human NPY-Y1 potentiation or agonism, primary screen | P25929 | activation, % at 3.6 µM | AID 1304 | NPY-Y1 expressing cells, potentiator/agonist activation | hit rate 0.37% among 220,000; in the data active means activation above about 33%, passing the limit was not always enough;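 further: cells stimulated with NPY at EC10 then isoproterenol at EC100; 0% = low agonist plus stimulus and 100% = saturating agonist plus stimulus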
Target sequence (P25929 whole entry, looked up): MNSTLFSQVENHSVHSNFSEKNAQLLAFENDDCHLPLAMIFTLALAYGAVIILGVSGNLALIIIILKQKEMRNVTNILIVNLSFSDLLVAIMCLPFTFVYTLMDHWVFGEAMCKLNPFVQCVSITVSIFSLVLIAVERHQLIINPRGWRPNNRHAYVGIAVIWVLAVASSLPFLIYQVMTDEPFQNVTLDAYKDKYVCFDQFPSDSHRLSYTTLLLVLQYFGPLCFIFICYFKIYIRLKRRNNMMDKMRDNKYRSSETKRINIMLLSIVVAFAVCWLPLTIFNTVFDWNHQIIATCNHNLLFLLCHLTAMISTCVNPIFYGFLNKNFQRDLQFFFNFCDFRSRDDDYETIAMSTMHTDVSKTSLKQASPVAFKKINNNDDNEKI
NPY Y2 blocker = NPY-Y2 (human) receptor antagonism; inhibition, % at 2.7 µM; AID 793; hit rate 0.99% among 140,000; P49146; NPY-Y2 expressing cells, antagonist mode; in the data active means inhibition above about 17%;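 further: 0% = vehicle with agonist challenge and 100% = reference antagonist with challenge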
b-catenin transl = modulators of beta-catenin nuclear translocation | nuclear translocation activity, % at 5 µM | HeLa beta-catenin nuclear translocation, immunofluorescence imaging | hit rate 0.3% among 190,000 | AID 1665;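 active means nuclear translocation activity above 50% at 5 µM, with a well cell count of 50 or more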;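 further: per-cell ratio of nuclear to cytoplasmic median beta-catenin stain intensity; plate controls were DMSO negative control for no effect and GSK-3 inhibitor IX positive control for full effect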
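test system = HeLa cells, endogenous beta-catenin | dosing = single 5 µM dose plus 0.02–20 µM confirmation series | times = compound treatment 24 h, 37°C, 5% CO2 | technique = beta-catenin immunofluorescence imaging with DAPI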
MT stabilizer = microtubule stabilizers in HeLa cells; AID 2205; hit rate 0.83% among 200,000; % tubulin-high responders, % at 10 µM; HeLa tubulin immunostaining HCS, 24 h; share of cells brighter than vehicle mean+2SD;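 active means plate Z-score above 3 for both tubulin-high and condensed-nucleus cell shares, with cell loss under 80%, at 10 µM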;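 further: anti alpha tubulin signal scored within the nucleus-defined area of each cell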
NPY-Y1 antag = blocks the human neuropeptide Y Y1 receptor; HEK293-CNG Y1 cells, membrane potential fluorescence; NPY at EC95, then isoproterenol; AID 1040; P25929; inhibition, % at 3.6 µM; hit rate 1% among 200,000;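 active means inhibition above the campaign mean inhibition of all tested compounds plus 3 SD, cut at about 20% in these data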;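 further: 0% = DMSO wells given NPY plus isoproterenol and 100% = isoproterenol alone without NPY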
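Assay system: HEK293 Y1/CNG channel cell line; Doses: single compound dose of 3.6 µM, 0.4% DMSO; Timing: dye 3 h, compound 60 min room temperature, stimulation 45 min; Technique: Membrane-potential fluorescent dye readout; Measure: % inhibition of NPY effect.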
The depositor's hits bear a star.

O=c1cc(NC2CCCCC2)c2ccccc2o1 was read as NPY2 pot ag 13, NPY1 pot ag 2, NPY Y2 blocker 3, b-catenin transl -1, MT stabilizer 4 and NPY-Y1 antag 2.
`Cc1cc2c(OCC(O)CN3CCCC3)cccc2[nH]1` (centres undefined) gave NPY2 pot ag 100*, NPY1 pot ag 110*, b-catenin transl 0, MT stabilizer 4 and NPY-Y1 antag -18.
Screening O=c1cc(-c2ccccc2[N+](=O)[O-])oc2ccccc12 returned NPY2 pot ag -6, NPY1 pot ag -9, b-catenin transl 10, MT stabilizer 12* and NPY-Y1 antag 12.
Cc1ccc(NC(=O)Cn2nnc(-c3ccccc3NC(=O)c3cccs3)n2)cc1 was read as NPY2 pot ag 0, NPY1 pot ag 13, NPY Y2 blocker 2, b-catenin transl 58*, MT stabilizer 21* and NPY-Y1 antag 4.
Screening COC(=O)C1CCN(C(=O)C2CCCCC2)CC1 returned NPY2 pot ag 2, NPY1 pot ag -26, NPY Y2 blocker -2, MT stabilizer 1 and NPY-Y1 antag 8.
Screening CCCC(=O)Nc1ccc(NC(=S)NC(=O)c2ccccc2[N+](=O)[O-])cc1 returned NPY2 pot ag -10, NPY1 pot ag 16, NPY Y2 blocker 2, MT stabilizer 10* and NPY-Y1 antag 7.
For Cc1cc(C)n(-c2nc(SCCN(C)C)c3c4c(sc3n2)CCCC4)n1 the results were NPY2 pot ag -53, NPY1 pot ag -181, NPY Y2 blocker 101*, b-catenin transl 0, MT stabilizer 4 and NPY-Y1 antag 92*.
Cn1c(=O)c2c(nc(NCCCN3CCOCC3)n2Cc2ccc(Cl)c(Cl)c2)n(C)c1=O was read as NPY2 pot ag -15, NPY1 pot ag -41, NPY Y2 blocker 23*, MT stabilizer 4 and NPY-Y1 antag 20*.
C=CCc1ccccc1OCC(O)CN1CCN(c2ccccc2OC)CC1 (centres undefined) was read as NPY2 pot ag 102*, NPY1 pot ag 112*, NPY Y2 blocker 4, b-catenin transl -4, MT stabilizer 4 and NPY-Y1 antag -15.
`COc1ccc(C2=Nc3ccc(C)cc3C(c3ccccc3)N2CC(=O)NN)cc1` (centres undefined) gave NPY2 pot ag -2, NPY1 pot ag 5, b-catenin transl 1, MT stabilizer 1 and NPY-Y1 antag 7.
For N#CC1=C(N)OC2=C(CCc3ccccc32)C1c1ccccc1Cl (centres undefined) the results were NPY2 pot ag -13, NPY1 pot ag -17, NPY Y2 blocker 4, b-catenin transl 12, MT stabilizer 18* and NPY-Y1 antag 7.
Screening Cc1ccc(OCc2nc(C#N)c(N3CCN(Cc4ccccc4)CC3)o2)cc1 returned NPY2 pot ag -34, NPY1 pot ag -34, NPY Y2 blocker 41*, b-catenin transl -1, MT stabilizer 3 and NPY-Y1 antag 23*.
`O=C(Cn1ncc2c(=O)oc3ccccc3c21)NCCN1CCN(c2ccccc2F)CC1` gave NPY2 pot ag 6, NPY1 pot ag -3, NPY Y2 blocker -1, b-catenin transl -1, MT stabilizer 3 and NPY-Y1 antag 6.
Cc1c(-c2nnc(SCC(=O)O)n2-c2ccccc2Br)nnn1-c1ccccc1 was read as NPY2 pot ag 10, NPY1 pot ag 2, NPY Y2 blocker 1, b-catenin transl -3, MT stabilizer 3 and NPY-Y1 antag 7.
`Cc1ccc(C(=O)N2C(CC(=O)Nc3ccc(Cl)cc3)C(=O)NC3CCCCC32)cc1` (centres undefined) gave NPY2 pot ag -4, NPY1 pot ag 2, b-catenin transl 0, MT stabilizer 20* and NPY-Y1 antag -1.
For Nc1ccn([C@@H]2O[C@H](CO)[C@@H](O)C2O)c(=O)n1 (some centres undefined) the results were NPY2 pot ag 9, NPY1 pot ag -4, b-catenin transl -7 and NPY-Y1 antag 3.
`Cc1ccc(C(=O)Nc2cc(Cl)ccc2N2CCCCC2)s1` gave NPY2 pot ag -23, NPY1 pot ag -54, NPY Y2 blocker 13, MT stabilizer 1 and NPY-Y1 antag 10.
Cc1onc(-c2ccccc2)c1C(=O)Nc1cc(C(F)(F)F)ccc1N1CCOCC1 was read as NPY2 pot ag 5, NPY1 pot ag 15, NPY Y2 blocker 5, b-catenin transl 70*, MT stabilizer 33* and NPY-Y1 antag 11.
Screening Cc1cc(NC(=O)CSc2nc(C3CC3)nc3sc(C)c(C)c23)no1 returned NPY2 pot ag 17, NPY1 pot ag -8, NPY Y2 blocker 3, b-catenin transl 267*, MT stabilizer 34* and NPY-Y1 antag 0.
For O=C(CN1C(=O)C2CC=CCC2C1=O)Nc1nnc(SCc2c(Cl)cccc2Cl)s1 (centres undefined) the results were NPY2 pot ag 6, NPY1 pot ag -1, NPY Y2 blocker 5, b-catenin transl 3, MT stabilizer 2 and NPY-Y1 antag 3.
For Cc1cccc(-n2ccnc2SCC(=O)Nc2nccs2)c1C the results were NPY2 pot ag 7, NPY1 pot ag 3, NPY Y2 blocker 2, b-catenin transl -1, MT stabilizer 4 and NPY-Y1 antag 0.
Screening COc1cccc(Oc2nc(-c3ccncc3)nc3ccccc23)c1 returned NPY2 pot ag -24, NPY1 pot ag -49 and b-catenin transl 33.
`COc1ccc(-c2nc(C#N)c(N3CCCCCC3)o2)cc1OC` gave NPY2 pot ag -3, NPY1 pot ag -42, NPY Y2 blocker 5, b-catenin transl -6, MT stabilizer 3 and NPY-Y1 antag 16.
For COc1ccc(S(=O)(=O)N2N=C(C)Oc3ccccc3C2=O)cc1 the results were NPY2 pot ag 4, NPY1 pot ag -6, NPY Y2 blocker 1, b-catenin transl 80*, MT stabilizer 37* and NPY-Y1 antag -1.
O=C(/C=C/c1ccccc1[N+](=O)[O-])c1ccccc1Br was read as NPY2 pot ag -9, NPY1 pot ag -14, b-catenin transl 0, MT stabilizer 29* and NPY-Y1 antag 4.
For COc1ccc(CN(CCC(c2ccc(F)cc2)C2CCOC(C)(C)C2)C(=O)c2ccco2)cc1 (centres undefined) the results were NPY2 pot ag -19, NPY1 pot ag -35, NPY Y2 blocker 20*, b-catenin transl 0, MT stabilizer 4 and NPY-Y1 antag 22*.
For CCOc1cc(C)c(Cl)cc1S(=O)(=O)NCc1ccc2c(c1)OCO2 the results were NPY2 pot ag -2, NPY1 pot ag -11, NPY Y2 blocker 4, b-catenin transl 4, MT stabilizer 35* and NPY-Y1 antag 3.
O=[N+]([O-])c1cc(C(F)(F)F)ccc1N1CCN(S(=O)(=O)c2ccc3c(c2)CCCC3)CC1 was read as NPY2 pot ag 5, NPY1 pot ag 11, NPY Y2 blocker 0, b-catenin transl 8, MT stabilizer 2 and NPY-Y1 antag -3.

High-throughput results as filed in PubChem BioAssay.
